The test system of one test is HT-29. The test can be described thus: In vitro cytotoxicity against HT-29 (human colon adenocarcinoma) cell line. The test is classed as functional, cell-based. An outline of the steps: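 Human colon carcinoma HT-29 cells, 3000/well in DMEM with 10% FBS, attached 24 h. Free bases dissolved in DMSO, final DMSO <1%, added as 1:4 serial dilutions. Exposure 72 h at 37 °C, 5% CO2. MTT added for 4 h, formazan solubilized overnight in 25% SDS (pH 2), absorbance read at 550 nm. IC50 taken as concentration giving 50% of control growth.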

In test [1] the test system is Mus musculus. The test can be described thus: Median survival time of Compound on C57B1/6 mice which was implanted intraperitoneally with M5076 murine sarcoma cells at the dose of 0.8 mg/kg (dose administered intraperitoneally on days 1, 5 and 9). The format is functional. The conditions noted are these: route intraperitoneal. An outline of the steps:
(§1)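 M5076 murine sarcoma cells (10^6) implanted ip in C57Bl/6 mice. Agent given as its dimethanesulfonate salt dissolved in water. Median survival time (MST) recorded for treated and concurrent control groups. Activity expressed as %T/C, the treated MST as a percentage of the control MST.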

The test system of test [2] is Mus musculus. Put plainly: Median survival time of Compound on C57B1/6 mice which was implanted intraperitoneally with M5076 murine sarcoma cells at the dose of 1.8 mg/kg (dose administered intraperitoneally on days 1, 5 and 9). The test is classed as functional. The conditions noted are these: route intraperitoneal. An outline of the steps: as §1
For test [3], the system named is Mus musculus. The test can be described thus: Median survival time of treated mice (T) compared to controls expressed as a percentage (%T/C) at the dose of 1.2 mg/kg (dose administered intraperitoneally on days 1, 5 and 9). The format is functional. The conditions noted are these: route intraperitoneal. The method, boiled down:
as §1

For test [4], the system named is Mus musculus. Put plainly: Median survival time of treated mice (T) compared to controls expressed as a percentage (%T/C) at the dose of 1.8 mg/kg (dose administered intraperitoneally on days 1, 5 and 9). The format is functional. The conditions noted are these: route intraperitoneal. The method, boiled down:
as §1

For test [5], the system named is Mus musculus. Put plainly: Median survival time of treated mice (T) compared to controls expressed as a percentage (%T/C) at the dose of 0.8 mg/kg (dose administered intraperitoneally on days 1, 5 and 9). The format is functional. The conditions noted are these: route intraperitoneal. An outline of the steps: as §1
In test [6] the test system is Mus musculus. The test can be described thus: Median survival time of Compound on C57B1/6 mice which was implanted intraperitoneally with M5076 murine sarcoma cells at the dose of 1.2 mg/kg (dose administered intraperitoneally on days 1, 5 and 9). The test is classed as functional. The conditions noted are these: route intraperitoneal. An outline of the steps: as §1

The test system of test [7] is Mus musculus. Put plainly: Median survival time of Compound on C57B1/6 mice which was implanted intraperitoneally with M5076 murine sarcoma cells at the dose of 5.0 mg/kg (dose administered intraperitoneally on days 1, 5 and 9). The test is classed as functional. The conditions noted are these: route intraperitoneal. An outline of the steps: (§2)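 M5076 murine sarcoma, 10^6 cells implanted intraperitoneally into C57Bl/6 mice. Median survival time recorded for treated (T) and control (C) groups. %T/C calculated as the treated median survival relative to the control median survival, times 100.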

For test [8], the system named is Mus musculus. Put plainly: Median survival time of Compound on C57B1/6 mice which was implanted intraperitoneally with M5076 murine sarcoma cells at the dose of 3.3 mg/kg (dose administered intraperitoneally on days 1, 5 and 9). The conditions noted are these: route intraperitoneal. The format is functional. The method, boiled down:
as §2

The test system of test [9] is Mus musculus. The test can be described thus: Median survival time of Compound on C57B1/6 mice which was implanted intraperitoneally with M5076 murine sarcoma cells at the dose of 7.5 mg/kg (dose administered intraperitoneally on days 1, 5 and 9). The test is classed as functional. The conditions noted are these: route intraperitoneal. An outline of the steps: as §2

The test system of test [10] is Mus musculus. The test can be described thus: Median survival time of treated mice (T) compared to controls expressed as a percentage (%T/C) at the dose of 7.5 mg/kg (dose administered intraperitoneally on days 1, 5 and 9). The format is functional. The conditions noted are these: route intraperitoneal. The method, boiled down: as §2
Test [11] relates to Mus musculus. Put plainly: Median survival time of treated mice (T) compared to controls expressed as a percentage (%T/C) at the dose of 5.0 mg/kg (dose administered intraperitoneally on days 1, 5 and 9). The format is functional. The conditions noted are these: route intraperitoneal. An outline of the steps:
as §2

The subject of test [12] is Mus musculus. The test can be described thus: Median survival time of Compound on C57B1/6 mice which was implanted intraperitoneally with M5076 murine sarcoma cells at the dose of 2.2 mg/kg (dose administered intraperitoneally on days 1, 5 and 9). The conditions noted are these: route intraperitoneal. The format is functional. The method, boiled down:
as §2

In test [13] the test system is Mus musculus. Put plainly: Median survival time of treated mice (T) compared to controls expressed as a percentage (%T/C) at the dose of 3.3 mg/kg (dose administered intraperitoneally on days 1, 5 and 9). The test is classed as functional. The conditions noted are these: route intraperitoneal. The method, boiled down: as §2
The test system of test [14] is Mus musculus. Put plainly: Median survival time of treated mice (T) compared to controls expressed as a percentage (%T/C) at the dose of 2.2 mg/kg (dose administered intraperitoneally on days 1, 5 and 9). The format is functional. The conditions noted are these: route intraperitoneal. An outline of the steps:
as §2

pIC50: −log10 of the molar value.

In general, pIC50 refers to the negative decadic logarithm of the IC50, by convention in mol/L. Turning to `O=C1c2cccc3cc4c([N+](=O)[O-])cccc4c(c23)C(=O)N1CCNCCNCCN1C(=O)c2cccc3cc4c([N+](=O)[O-])cccc4c(c23)C1=O`, the pIC50 with HT-29 was 7.02.
In the test on HT-29, `O=C1c2cccc3cc4ccccc4c(c23)C(=O)N1CCN1CCCN(CCN2C(=O)c3cccc4cc5ccccc5c(c34)C2=O)C1` gave a pIC50 of 8.70.
On the same count and under the same terms, the result for `O=C1c2cccc3cc4c([N+](=O)[O-])cccc4c(c23)C(=O)N1CCNCCCNCCN1C(=O)c2cccc3cc4c([N+](=O)[O-])cccc4c(c23)C1=O` reads 7.46.
`O=C1c2cccc3cc4ccccc4c(c23)C(=O)N1CCCNCCNCCCN1C(=O)c2cccc3cc4ccccc4c(c23)C1=O` had a pIC50 in the test on HT-29 of 7.02.
The same measure, in the same setting: the result for `CN(CCN(C)CCN1C(=O)c2cccc3cc4ccccc4c(c23)C1=O)CCN1C(=O)c2cccc3cc4ccccc4c(c23)C1=O` reads 7.12; that for `O=C1c2cccc3cc4ccccc4c(c23)C(=O)N1CCNCCN1C(=O)c2cccc3cc4ccccc4c(c23)C1=O`, 7.52.
The compound `O=C1c2cccc3cc4ccccc4c(c23)C(=O)N1CCCNCCCNCCCN1C(=O)c2cccc3cc4ccccc4c(c23)C1=O` showed a negative logarithm of the IC50 (pIC50) with HT-29 of 7.05.
Same read-out and setting: then `O=C1c2cccc3cc4ccccc4c(c23)C(=O)N1CCNCCCCCNCCN1C(=O)c2cccc3cc4ccccc4c(c23)C1=O`, with 8.05; and `O=C1c2cccc3cc4ccccc4c(c23)C(=O)N1CCNCCNCCN1C(=O)c2cccc3cc4ccccc4c(c23)C1=O`, with 8.05; and `O=C1c2cccc3cc4ccccc4c(c23)C(=O)N1CCCNCCN1C(=O)c2cccc3cc4ccccc4c(c23)C1=O`, with 5.70.
As for `O=C1c2cccc3cc4ccccc4c(c23)C(=O)N1CCCNCCCCNCCCN1C(=O)c2cccc3cc4ccccc4c(c23)C1=O`, in the test on HT-29, the pIC50 is 6.70.
Take `CN(CCCN1C(=O)c2cccc3cc4ccccc4c(c23)C1=O)CCCN1C(=O)c2cccc3cc4ccccc4c(c23)C1=O`: the pIC50 with HT-29 is 7.72.
A word on the T/C: it is the ratio of treated to control. In the case of `O=C1c2cccc3cc4ccccc4c(c23)C(=O)N1CCNCCCNCCN1C(=O)c2cccc3cc4ccccc4c(c23)C1=O`, the MST was 31.5 days in the test on Mus musculus [1], 31.2 days with Mus musculus [2] and 34 days in the test on Mus musculus [6]. The values for the T/C in the test on Mus musculus [3], with Mus musculus [4] and in the test on Mus musculus [5] were 155%, 143% and 143%, respectively. In the test with HT-29, this compound gave a pIC50 of 8.40.
In the test on HT-29, `O=C1c2cccc3cc4ccccc4c(c23)C(=O)N1CCCNCCCN1C(=O)c2cccc3cc4ccccc4c(c23)C1=O` had a pIC50 of 7.70.
On the same count and under the same terms, then `O=C1c2cccc3cc4ccccc4c(c23)C(=O)N1CCCCNCCCN1C(=O)c2cccc3cc4ccccc4c(c23)C1=O`, with 7.15.
Still for that read-out and setting: then `O=C1c2cccc3cc4ccccc4c(c23)C(=O)N1CCNCCCCNCCN1C(=O)c2cccc3cc4ccccc4c(c23)C1=O`, with 7.39; and `CN(C)CCN1C(=O)c2cccc3cc(N)cc(c23)C1=O` [AMONAFIDE], with 5.52; and `CN(C)CCN1C(=O)c2cccc3cc4ccccc4c(c23)C1=O` [AZONAFIDE], with 6.85.
For the compound `O=C1c2cccc3cccc(c23)C(=O)N1CCNCCCNCCN1C(=O)c2cccc3cccc(c23)C1=O` [ELINAFIDE], the MST was 24 days in the test with Mus musculus [7], 21.5 days in the test with Mus musculus [8], 21 days in the test on Mus musculus [9] and 21.5 days in the test on Mus musculus [12]. Besides, the T/C worked out at 89% with Mus musculus [10], 102% with Mus musculus [11], 91% with Mus musculus [13] and 91% in the test with Mus musculus [14]. The same compound showed a pIC50 in the test with HT-29 of 7.85.
The compound `CN(C)CCN1C(=O)c2cccc3cc([N+](=O)[O-])cc(c23)C1=O` [MITONAFIDE] gave a negative-log IC50 (pIC50) in the test with HT-29 of 6.22.

Source of the values: ChEMBL document CHEMBL1129935, “Chromophore-modified bis-naphthalimides: synthesis and antitumor activity of bis-dibenz[de,h]isoquinoline-1,3-diones” (J Med Chem, 1997).
